Screens deposited in PubChem BioAssay by several laboratories.
Rows were chosen to be rich in hits. Some 2% of all compounds tested hit in one or more screens of this group.
Tb hexokinase = T. brucei hexokinase 1 inhibition; 0.11% of 220,000 active; inhibition, % at 10 µM; recombinant TbHK1, G6PDH-coupled NADH A340;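 active = inhibition of 50% or more in the single-dose primary screen; inactive = inhibition below 50%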
TNF necrop inh = inhibitors of TNF-alpha induced necroptosis in Jurkat FADD-/- cells. 0.068% of 220,000 active. Jurkat FADD-/- TNF necroptosis rescue, ATP luminescence, 24 h; 0 = TNF only, 100 = no-TNF cells. activation (protection from cell death), % at 10 µM;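 active = activation, meaning protection from cell death, of at least 50% relative to plate controls; inactive = activation below 50%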;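 note: necroptosis triggered by 40 ng/mL TNF-alpha added together with compound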
Lipid droplet = hepatic lipid droplet formation modulation; inhibition, % at 6.5 µM; 0.4% of 240,000 active; AML12 mouse hepatocytes, oleate lipid droplets, BODIPY imaging;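 active = lipid droplet intensity inhibited by at least 50%, with more than 500 cells counted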
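Assay system: AML12 hepatocytes (mouse); Probe or stimulus: oleic acid at 100 µM to induce lipid droplet formation; Dosing: compound at 6.5 µM only; Schedule: compound with oleate, overnight; Detection: fluorescence imaging, 20x objective, two fields per well; Measure: % inhibition of lipid droplet signal.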
zVAD death inh = blocks zVAD induced death of L929 cells. L929 zVAD necroptosis rescue, ATP luminescence, 24 h; with zVAD 60 µM. viability rescue, % at 10 µM. 0.38% of 220,000 active. AID 1377;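 active = activation, scaled between plate controls, above about 75%, limit read from the data; inactive = activation under that limit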;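 note: 0% = zVAD with DMSO and 100% = DMSO alone without zVAD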
M18AAP inhibitor = PfM18AAP enzyme inhibition. recombinant PfM18AAP, H-Glu-NHMec fluorogenic cleavage. inhibition, % at 7.35 µM. 1.2% of 290,000 active. AID 1822;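 active = inhibition above the campaign mean inhibition over all tested compounds plus 3 SD, cut at about 28% in these data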;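 note: 0% = plate median of test compound wells and 100% = 2 mM ZnCl2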
RBBP9 inh = human RBBP9 hydrolase inhibition | inhibition, % at 7.94 µM | recombinant RBBP9, FP-Rh probe fluorescence polarization | O75884 | AID 1515 | 0.2% of 220,000 active;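 active = inhibition above the campaign mean of all tested compounds plus 3 SD, cut at about 14% in these data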;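 note: plate controls were DMSO wells with RBBP9 for no effect and wells lacking RBBP9 protein for full effect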
Target sequence (O75884 whole entry, looked up): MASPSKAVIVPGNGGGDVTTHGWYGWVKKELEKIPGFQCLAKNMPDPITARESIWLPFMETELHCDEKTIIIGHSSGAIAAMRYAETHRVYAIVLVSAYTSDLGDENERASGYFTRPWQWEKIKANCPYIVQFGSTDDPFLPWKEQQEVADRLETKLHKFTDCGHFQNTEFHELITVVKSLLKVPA
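System: RBBP9 protein | Quantity: 2.5 µM RBBP9 dispensing solution, before mixing | Reagent: FP-Rh probe, 375 nM dispensing solution | Timing: Enzyme-compound preincubation 30 min, then probe labeling 45 min, 25 °C | Measured by: Fluorescence polarization | Read-out: % inhibition | Replication: One well per compound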
Hep lipid conf = confirmation of inhibitors of hepatic lipid droplet formation. shares compounds with Lipid droplet. AML12 mouse hepatocytes, BODIPY lipid droplet imaging; droplets induced with 100 µM oleic acid. inhibition, % at 5.2 µM. 65% of 870 active;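 active = inhibition of lipid droplet metric at least 50%, with more than 300 cells in each of four replicates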;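 note: plate controls were DMSO with oleic acid for no effect and 5 µM Triacsin-C for full effect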
AML12 cytotox = counter-screen for cytotoxicity in AML12 mouse hepatocytes; 3% of 870 active; shares compounds with Lipid droplet; z-score at 5 µM; DAPI nuclear morphology cytotoxicity imaging; hits give high values; cells fed 100 µM oleate overnight; in the data active = z-score above about 6.3;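 note: compound exposure lasted overnight at 37 °C before fixation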
AML12 tox conf = confirmation of cytotoxicity in AML12 mouse hepatocytes; AID 463219; cytotoxicity, % at 50 µM; 530 tested, under 10 active; AML12 mouse hepatocyte viability, ATP luminescence; cells loaded with 100 µM oleic acid; shares compounds with Lipid droplet;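 active = cytotoxicity above 50% in each of four replicates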;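 note: compound exposure lasted overnight at 37 °C before the ATP read; 0% = DMSO-treated cells and 100% = wells with no cells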
Active calls of the source: *.

For Cn1nccc1C(=O)Nc1ccc2c(c1)OCO2 the results were Lipid droplet -12 and M18AAP inhibitor 2.
`CCOC(=O)N1CCN(C(=O)CSCc2ccccc2Cl)CC1` gave Tb hexokinase 0, TNF necrop inh 0, Lipid droplet -31, zVAD death inh 0, M18AAP inhibitor -2 and RBBP9 inh -7.
For O=C1c2ccccc2C(=O)c2c(Nc3ccc(CCO)cc3)ccc(O)c21 the results were Tb hexokinase -24, TNF necrop inh -21, Lipid droplet 113*, zVAD death inh 0, M18AAP inhibitor -7, RBBP9 inh 6, Hep lipid conf 115* and AML12 cytotox 0.44.
Screening COc1ccc(OC)c(/C=C/C(=O)N(C)CC(=O)Nc2ccc(C)cc2)c1 returned Tb hexokinase -10, TNF necrop inh 2, Lipid droplet 59*, zVAD death inh 1, M18AAP inhibitor 0, RBBP9 inh 6, Hep lipid conf 77*, AML12 cytotox 0.19 and AML12 tox conf 8.
`CCCNC1=CC(=O)CC(C)(C)C1` gave Tb hexokinase 2, TNF necrop inh 1, Lipid droplet 57*, zVAD death inh 1, M18AAP inhibitor -1, RBBP9 inh -8, Hep lipid conf 27 and AML12 cytotox -0.44.
`O=C(CN1C(=O)NC2(CCOc3ccccc32)C1=O)c1ccc(Br)cc1` (stereo unspecified) gave Lipid droplet 66*, M18AAP inhibitor 2, Hep lipid conf 102*, AML12 cytotox 0.18 and AML12 tox conf 16.
`COc1cc(SC)ccc1C(=O)OC(C)C(=O)Nc1ccc(NC(C)=O)cc1` (stereo unspecified) gave Lipid droplet 59*, M18AAP inhibitor -9, Hep lipid conf 87*, AML12 cytotox -0.92 and AML12 tox conf 12.
CCC(C)C(NC(=O)C1CCC(C)CC1)C(=O)NCc1ccccn1 (stereo unspecified) was read as Tb hexokinase 3, TNF necrop inh 0, Lipid droplet 6, zVAD death inh 0, M18AAP inhibitor 7 and RBBP9 inh -8.
Screening COc1ccc(CCNC(=O)COC(=O)/C=C/c2cc(OC)c(OC)c(OC)c2)cc1OC returned Tb hexokinase -20, TNF necrop inh 1, Lipid droplet 31, zVAD death inh 21, M18AAP inhibitor -2 and RBBP9 inh -5.
Cc1cccc(C)c1N(CC(=O)NCc1ccccc1)C(=O)c1csnn1 was read as Lipid droplet -2 and M18AAP inhibitor 2.
For O=C(Nc1ncccn1)c1ccc(Cl)c([N+](=O)[O-])c1 the results were Lipid droplet 1 and M18AAP inhibitor 1.
`C=CCN(CC=C)C(=O)c1c(OC)cccc1OC` gave Tb hexokinase -4, TNF necrop inh 2, Lipid droplet -17, M18AAP inhibitor -1 and RBBP9 inh -2.
`COc1cn(-c2ccccc2)nc1C(=O)Nc1ccc(C)cc1Cl` gave Lipid droplet 37 and M18AAP inhibitor -1.
For CC1(C)CC(=O)C/C(=N/Nc2nc3ccccc3s2)C1 the results were Tb hexokinase -8, TNF necrop inh 2, Lipid droplet 2, zVAD death inh 0, M18AAP inhibitor 9 and RBBP9 inh -1.
For CCCOC(=O)c1ccc(NC(=O)c2ccc(Br)o2)cc1 the results were Tb hexokinase 7, TNF necrop inh 0, Lipid droplet 74*, zVAD death inh 2, M18AAP inhibitor 1, RBBP9 inh 5, Hep lipid conf 82*, AML12 cytotox -0.94 and AML12 tox conf 6.
Screening CCc1cc(SC#N)cc(C)c1NC(=O)CCl returned Tb hexokinase 31, TNF necrop inh -11, Lipid droplet 68*, zVAD death inh 17, M18AAP inhibitor -1, RBBP9 inh -4, Hep lipid conf 58 and AML12 cytotox 4.3.
CCOC(=O)c1c(C)nc(C)c2c(=O)oc3ccccc3c12 was read as Tb hexokinase -6, TNF necrop inh 0, Lipid droplet -8, zVAD death inh 0, M18AAP inhibitor -1 and RBBP9 inh -5.
`COC(=O)c1cc(C)sc1NC(=O)C1CC(=O)NN1Cc1ccccc1` (stereo unspecified) gave Tb hexokinase -12, TNF necrop inh 0, Lipid droplet 86*, zVAD death inh 0, M18AAP inhibitor 8, RBBP9 inh -8, Hep lipid conf 109*, AML12 cytotox 0.4 and AML12 tox conf 4.
`Cc1cc(C)n(-c2nc(N(c3ccccc3)c3ccccc3)nc(-n3nc(C)cc3C)n2)n1` gave Tb hexokinase -12, TNF necrop inh -10, Lipid droplet 57*, zVAD death inh 0, M18AAP inhibitor 0, RBBP9 inh -3, Hep lipid conf 69*, AML12 cytotox 4.8 and AML12 tox conf 93*.
For Cc1ccc(/C=C/C(=O)NCC2COc3ccccc3O2)o1 (stereo unspecified) the results were Tb hexokinase -4, TNF necrop inh -3, Lipid droplet 53*, zVAD death inh 1, M18AAP inhibitor -67, RBBP9 inh -1, Hep lipid conf 18 and AML12 cytotox -0.28.
For CCOc1cc(CNC(=O)CCCn2c(=O)c3cccn3c3cccnc32)cc(OCC)c1OCC the results were Lipid droplet 92*, M18AAP inhibitor -2, Hep lipid conf 107*, AML12 cytotox 0.45 and AML12 tox conf -2.
Screening Fc1ccc(-c2cnn3c(-c4cccs4)ccnc23)cc1 returned Tb hexokinase -6, TNF necrop inh 2, Lipid droplet 63*, zVAD death inh 1, M18AAP inhibitor -18, RBBP9 inh 9, Hep lipid conf 79* and AML12 cytotox -0.16.
Cc1ccc(NC(=O)NNS(=O)(=O)c2ccc(Br)cc2)cc1 was read as Tb hexokinase 4, TNF necrop inh -1, zVAD death inh 0, M18AAP inhibitor -4 and RBBP9 inh 3.
Cc1cc(NC(=O)c2cccc3ccccc23)cc(C)c1OCC(=O)N1CCOCC1 was read as Tb hexokinase -3, TNF necrop inh 1, Lipid droplet 61*, zVAD death inh 1, M18AAP inhibitor -3, RBBP9 inh -5, Hep lipid conf 88*, AML12 cytotox 0.28 and AML12 tox conf 17.
